# Results taken from ChEMBL document CHEMBL1124863, “Antiandrogenic steroidal sulfonylpyrazoles” (1990).
# Active and inactive are the calls of the source. The calls are words filed in the database; no cut-off is given here.
# Columns and labels:
# [1] = biological target: T1, Androgen receptor (Rattus norvegicus) (UniProt P15207); conditions: Prostate gland
# T1 sequence (whole entry): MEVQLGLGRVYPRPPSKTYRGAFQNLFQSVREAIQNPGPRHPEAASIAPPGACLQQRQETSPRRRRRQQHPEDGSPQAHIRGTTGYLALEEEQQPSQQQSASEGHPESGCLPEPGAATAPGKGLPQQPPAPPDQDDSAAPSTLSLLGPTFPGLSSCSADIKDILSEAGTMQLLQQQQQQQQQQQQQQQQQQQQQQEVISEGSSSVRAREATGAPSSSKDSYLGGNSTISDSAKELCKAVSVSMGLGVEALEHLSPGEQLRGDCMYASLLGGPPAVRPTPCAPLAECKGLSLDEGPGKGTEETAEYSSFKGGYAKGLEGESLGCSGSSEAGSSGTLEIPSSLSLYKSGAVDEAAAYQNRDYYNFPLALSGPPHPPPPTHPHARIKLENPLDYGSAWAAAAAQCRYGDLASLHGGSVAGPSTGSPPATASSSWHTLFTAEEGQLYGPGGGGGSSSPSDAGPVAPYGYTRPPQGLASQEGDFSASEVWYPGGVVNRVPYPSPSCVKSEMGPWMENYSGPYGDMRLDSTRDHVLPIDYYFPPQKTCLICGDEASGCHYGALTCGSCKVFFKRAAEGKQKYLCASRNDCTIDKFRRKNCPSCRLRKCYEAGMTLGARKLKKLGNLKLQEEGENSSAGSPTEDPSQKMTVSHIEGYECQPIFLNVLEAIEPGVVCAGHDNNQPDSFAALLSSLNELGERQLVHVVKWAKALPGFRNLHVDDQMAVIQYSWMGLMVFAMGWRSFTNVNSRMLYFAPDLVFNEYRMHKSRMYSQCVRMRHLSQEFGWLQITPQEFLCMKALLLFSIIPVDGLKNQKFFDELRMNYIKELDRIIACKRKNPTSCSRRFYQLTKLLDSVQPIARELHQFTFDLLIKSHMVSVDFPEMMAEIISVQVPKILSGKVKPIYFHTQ
# Rattus norvegicus = species: Rattus norvegicus; assay: Antiandrogenic activity as the dose required to inhibit testosterone propionate-induced rat ventral prostate weight gain in castrated immature rat by 50%.; format: functional, Prostate gland
# In short: (§1)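 Weanling male Sprague-Dawley rats castrated; dosing began 1 week later, grouped by body weight. […] Rats weighed and killed the next day; ventral prostate removed, blotted, weighed. ED50 read graphically as dose halving TP-stimulated prostate weight gain.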
# [2] = biological target: T1, Androgen receptor (Rattus norvegicus); assay: Anti-androgenic activity, inhibition of testosterone propionate induced rat ventral prostate (castrated immature rat) weight gain; format: functional; conditions: Prostate gland
# In short: as §1
# [3] = Rattus norvegicus, Prostate gland, read-out: ED50
SMILES,Increase [1],ED50 (Rattus norvegicus; [3]),also measured
C[C@]12Cc3cn(S(C)(=O)=O)nc3C=C1CCC1C2CC[C@@]2(C)C1CC[C@]2(C)O (stereo partly specified),inactive,16 mg/kg,
C#C[C@]1(O)CCC2C3CCC4=C(C)c5nn(S(C)(=O)=O)cc5C[C@]4(C)C3CC[C@@]21C (stereo partly specified),inactive,14 mg/kg,
C#C[C@]1(O)CCC2C3CCC4=C(Cl)c5nn(S(C)(=O)=O)cc5C[C@]4(C)C3CC[C@@]21C (stereo partly specified),,> 100 mg/kg,
CC(C)(O)C(=O)Nc1ccc([N+](=O)[O-])c(C(F)(F)F)c1 [HYDROXYFLUTAMIDE],inactive,4 mg/kg,
CC(=O)O[C@]1(C(C)=O)CC[C@H]2[C@@H]3C=C(Cl)C4=CC(=O)[C@@H]5C[C@@H]5[C@]4(C)[C@H]3CC[C@@]21C [CYPROTERONE ACETATE],,18 mg/kg,
CC(=O)[C@@]1(O)CC[C@H]2[C@@H]3C=C(Cl)C4=CC(=O)[C@@H]5C[C@@H]5[C@]4(C)[C@H]3CC[C@@]21C [CYPROTERONE],,87 mg/kg,
C#C[C@]1(O)CC[C@H]2[C@@H]3CC[C@H]4Cc5nn(S(C)(=O)=O)cc5C[C@]4(C)[C@H]3CC[C@@]21C (stereo in doubt; 1) [ZANOTERONE],,,ED50 (Rattus norvegicus): 15 mg/kg
C#C[C@]1(O)CCC2C3CC[C@H]4Cc5nn(S(=O)(=O)CCCC)cc5C[C@]4(C)C3CC[C@@]21C (stereo partly specified),,> 100 mg/kg,
C#C[C@]1(O)CC[C@H]2[C@@H]3CC[C@H]4Cc5nn(S(C)(=O)=O)cc5C[C@]4(C)[C@H]3CC[C@@]21C (stereo in doubt; 1),inactive,,
C#C[C@]1(O)CCC2C3CC[C@H]4Cc5nn(S(=O)(=O)C(C)C)cc5C[C@]4(C)C3CC[C@@]21C (stereo partly specified),,> 100 mg/kg,
C#C[C@]1(O)CC[C@H]2[C@@H]3CC[C@H]4Cc5nn(S(C)(=O)=O)cc5C[C@]4(C)[C@H]3CC[C@@]21C (stereo in doubt; 28),inactive,,
C#C[C@]1(O)CCC2C3CCC4=Cc5nn(S(C)(=O)=O)cc5C[C@]4(C)C3CC[C@@]21C (stereo partly specified),inactive,< 100 mg/kg,
C#C[C@]1(O)CCC2C3CC[C@H]4Cc5c(c[nH][n+]5S(C)(=O)=O)C[C@]4(C)C3CC[C@@]21C (stereo partly specified),inactive,> 100 mg/kg,
CC1=C2CCC3C(CC[C@@]4(C)C3CC[C@]4(C)O)[C@@]2(C)Cc2cn(S(C)(=O)=O)nc21 (stereo partly specified),inactive,3 mg/kg,
C#C[C@]1(O)CCC2C3CC[C@H]4Cc5nn(S(=O)(=O)CCC)cc5C[C@]4(C)C3CC[C@@]21C (stereo partly specified),,< 100 mg/kg,
CC(O)(CS(=O)(=O)c1ccc(F)cc1)C(=O)Nc1ccc(C#N)c(C(F)(F)F)c1 (stereo unspecified) [BICALUTAMIDE],,4 mg/kg,
CC[C@]1(O)CCC2C3CC[C@H]4Cc5nn(S(C)(=O)=O)cc5C[C@]4(C)C3CC[C@@]21C (stereo partly specified),inactive,41 mg/kg,
C#C[C@]1(O)CC[C@H]2[C@@H]3CC[C@H]4Cc5nn(S(C)(=O)=O)cc5C[C@]4(C)[C@H]3CC[C@@]21C (stereo in doubt; 28) [ZANOTERONE],,,ED50 (Rattus norvegicus): 40 mg/kg
C=C[C@]1(O)CCC2C3CC[C@H]4Cc5nn(S(C)(=O)=O)cc5C[C@]4(C)C3CC[C@@]21C (stereo partly specified),inactive,,ED50 [2]: 33 mg/kg
C[C@]1(O)CCC2C3CC[C@H]4Cc5nn(S(C)(=O)=O)cc5C[C@]4(C)C3CC[C@@]21C (stereo partly specified),inactive,10 mg/kg,
C#C[C@]1(O)CCC2C3CC[C@H]4Cc5nn(S(=O)(=O)CC)cc5C[C@]4(C)C3CC[C@@]21C (stereo partly specified),,100 mg/kg,
C[C@]12Cc3cn(S(C)(=O)=O)nc3C=C1CCC1C2CC[C@@]2(C)C1CC[C@@H]2O (stereo partly specified),,> 100 mg/kg,
CC(C)C(=O)Nc1ccc([N+](=O)[O-])c(C(F)(F)F)c1 [FLUTAMIDE],,5 mg/kg,
C#C[C@]1(O)CCC2C3CC[C@H]4Cc5n[nH]cc5C[C@]4(C)C3CC[C@@]21C (stereo partly specified),,50 mg/kg,
C[C@]12CCC3C(CC[C@H]4Cc5nn(S(C)(=O)=O)cc5C[C@]34C)C1CC[C@@H]2O (stereo partly specified),,> 100 mg/kg,
C[C@]12CCC3C(CC[C@H]4Cc5nn(S(C)(=O)=O)cc5C[C@]34C)C1CCC2=O (stereo partly specified),inactive,100 mg/kg,
